M5 antag – CHRM5 antagonism in calcium assay | P08912 | CHO-hM5 cells, Fluo-8 calcium fluorescence, ACh EC80 | inhibition, % at 3 µM | actives 0.59% (n = 360,000) | AID 624040;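 active = inhibition above a per-plate cutoff, the mean of that plate's test compounds plus 3 SD, cut at about 27% in these data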
Target sequence (P08912 whole entry, looked up): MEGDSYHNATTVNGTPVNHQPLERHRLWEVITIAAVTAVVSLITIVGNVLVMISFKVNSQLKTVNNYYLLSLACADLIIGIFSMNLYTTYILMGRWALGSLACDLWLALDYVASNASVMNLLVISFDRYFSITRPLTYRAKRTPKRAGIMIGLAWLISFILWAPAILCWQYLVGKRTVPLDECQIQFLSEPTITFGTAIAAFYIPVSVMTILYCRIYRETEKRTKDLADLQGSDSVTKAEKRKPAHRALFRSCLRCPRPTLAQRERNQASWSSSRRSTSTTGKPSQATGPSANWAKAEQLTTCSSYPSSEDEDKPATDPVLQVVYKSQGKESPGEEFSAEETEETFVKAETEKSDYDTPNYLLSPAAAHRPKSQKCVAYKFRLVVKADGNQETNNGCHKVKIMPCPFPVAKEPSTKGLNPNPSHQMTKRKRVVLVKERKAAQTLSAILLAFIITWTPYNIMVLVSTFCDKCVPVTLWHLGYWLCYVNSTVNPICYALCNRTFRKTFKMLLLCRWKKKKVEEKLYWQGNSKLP
M4 PAM – CHRM4 positive allosteric modulation. CHO-K1 hM4/Gqi5, Fluo-8 calcium fluorescence, ACh EC20; 0% = ACh EC20, 100% = maximal ACh. activation, % at 3 µM. actives 0.4% (n = 360,000). AID 624126;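 active = activation above its plate's cutoff, the mean activation of sample wells plus 3 SD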
CHRM5 agonist – CHRM5 agonism in calcium assay. P08912. CHO-K1 hM5 cells, Fluo-8 calcium fluorescence; 0% DMSO wells, 100% maximal acetylcholine response. activation, % at 3 µM. actives 0.19% (n = 360,000). AID 624037;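 active = activation above the run's mean over test compounds plus 3 SD, cut at about 23% in these data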;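 also: signal is peak over basal fluorescence ratio across the kinetic read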
M4 ag – agonists of human muscarinic M4 receptor (CHRM4); P08173; CHO-K1 hM4/Gqi5, Fluo-8 calcium fluorescence; vehicle 0%, full acetylcholine response 100%; activation, % at 3 µM; actives 0.14% (n = 360,000); AID 624127;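 active = activation above the run mean over all test wells plus 3 SD, cut at about 32% in these data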;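 also: peak over basal fluorescence ratio per well then scaled between controls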
CHRM5 PAM – positive allosteric modulators of human muscarinic M5 receptor. actives 0.3% (n = 360,000). CHO-K1 hM5, Fluo-8 calcium, ACh EC20 PAM; 0% = ACh EC20, 100% = ACh EC100. activation, % at 3 µM. P08912;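 active = activation above the run cutoff, the mean activation of all test compounds plus 3 SD, cut at about 18% in these data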
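System – CHO-K1 hM5 cells · Compound – 3 µM, single dose · Incubation – compound preincubation 140 s before EC20 acetylcholine addition · Technique – Fluo-8 calcium fluorescence · Measure – Max/basal fluorescence ratio as % of EC20–EC100 ACh window · Benchmarks – low control EC20 acetylcholine (0%), high control EC100 acetylcholine (100%) · Replication – singlicate, one well per test compound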
M4 antag – antagonists of human muscarinic M4 receptor (CHRM4). CHO-hM4 cells, ACh EC80, Fluo-8 calcium fluorescence. inhibition, % at 3 µM. actives 0.73% (n = 360,000). P08173;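 active = inhibition above its plate's cutoff, the mean inhibition of sample wells plus 3 SD, cut at about 27% in these data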
Hits are given with their value; ! = a repeat was not active. Sampled rows, rich in hits. Any-hit rate of the full collection: about 1.8%.

For COc1cccc(OCC(O)CN2CCN(C(c3ccccc3)c3ccccc3)CC2)c1 (stereo unspecified) the results were M5 antag inactive, M4 PAM inactive, CHRM5 agonist inactive, M4 ag inactive, CHRM5 PAM inactive and M4 antag inactive.
For CCOC(=O)C1CCCN(S(=O)(=O)c2ccc(S(=O)(=O)N(CC)CC)cc2)C1 (stereo unspecified) the results were M5 antag 33, M4 PAM inactive, CHRM5 agonist inactive, M4 ag inactive, CHRM5 PAM inactive and M4 antag inactive.
Screening CC(=O)c1ccc(N2CCN(C(=S)Nc3ccc(Oc4ccccc4)cc3)CC2)cc1 returned M5 antag 34.8, M4 PAM inactive, CHRM5 agonist inactive, M4 ag inactive, CHRM5 PAM inactive and M4 antag inactive.
Cn1ccnc1C1CCCCN1Cc1nc(Cc2ccccc2F)no1 (stereo unspecified) was read as M5 antag inactive, M4 PAM inactive, CHRM5 agonist inactive, M4 ag inactive, CHRM5 PAM inactive and M4 antag 83.
`CC[C@]12c3[nH]c4cc(CCC(=O)N(C)C)ccc4c3CCN1C(=O)[C@@H](CC(=O)NC(C)(C)C)C[C@@H]2C(=O)N1CCN(C(=O)C2CC2)CC1` gave M5 antag inactive, M4 PAM inactive, CHRM5 agonist inactive, M4 ag inactive, CHRM5 PAM inactive and M4 antag inactive.
Screening CC(Oc1ccc2c(-c3ccccc3)cc(=O)oc2c1)C(=O)O (stereo unspecified) returned M5 antag inactive, M4 PAM inactive, CHRM5 agonist inactive, M4 ag inactive, CHRM5 PAM inactive and M4 antag 27.
For CC(C)(C)CNC(=O)c1cccc2c1C(=O)c1ccc(N3CCCC3)cc1S2(=O)=O the results were M5 antag inactive, M4 PAM inactive, CHRM5 agonist inactive, M4 ag 39, CHRM5 PAM inactive and M4 antag inactive.
Screening O=C(C1CCCCC1)N1CCN=C1SCc1cccc([N+](=O)[O-])c1 returned M5 antag inactive, M4 PAM inactive, CHRM5 agonist inactive, M4 ag inactive, CHRM5 PAM inactive and M4 antag 32.
For Cc1ccc(C(=O)CSC2=C(C#N)C(c3ccco3)CC(=O)N2)c(C)c1 (stereo unspecified) the results were M5 antag inactive, M4 PAM inactive, CHRM5 agonist 47, M4 ag inactive, CHRM5 PAM inactive and M4 antag inactive.
For CCOC(=O)c1sc(NC(=O)CSc2n[nH]c(-c3ccccc3)n2)c(C#N)c1C the results were M5 antag 33.5, M4 PAM inactive, CHRM5 agonist inactive, M4 ag inactive, CHRM5 PAM inactive and M4 antag inactive.
O=C(Nc1ccc(OC(F)F)cc1)Nc1cccc(C(F)(F)F)c1 was read as M5 antag 37.4, M4 PAM inactive, CHRM5 agonist inactive, M4 ag inactive, CHRM5 PAM inactive and M4 antag inactive.
COc1ccc(C(=O)c2ccc(Br)cc2)cc1 was read as M5 antag inactive, M4 PAM inactive, CHRM5 agonist inactive, M4 ag inactive, CHRM5 PAM inactive and M4 antag inactive.
`CC(SC1=Nc2ccccc2C2CC=NN12)C(=O)NC1(C#N)CCCCC1` (stereo unspecified) gave M5 antag inactive, M4 PAM inactive, CHRM5 agonist inactive, M4 ag inactive, CHRM5 PAM inactive and M4 antag inactive.
`CCCC(=O)Nc1cccc(-c2nc3ccccc3c(=O)o2)c1` gave M5 antag inactive, M4 PAM 25.2, CHRM5 agonist inactive, M4 ag inactive, CHRM5 PAM inactive and M4 antag inactive.
Screening O=C(Cc1ccc(Cl)cc1)Nc1ccccc1C(=O)N1CCCCC1 returned M5 antag 28, M4 PAM inactive, CHRM5 agonist inactive, M4 ag inactive, CHRM5 PAM inactive and M4 antag inactive.
For C[C@H](CO)N1C[C@H](C)[C@@H](CN(C)S(=O)(=O)c2cccs2)Oc2ccc(NS(=O)(=O)c3cn(C)cn3)cc2C1=O the results were M5 antag inactive, M4 PAM inactive, CHRM5 agonist inactive, M4 ag inactive, CHRM5 PAM inactive and M4 antag inactive.
Screening O=C1Nc2ccc(Br)cc2/C1=C/C1CC=CCC1 (stereo unspecified) returned M5 antag inactive, M4 PAM inactive, CHRM5 agonist inactive, M4 ag inactive, CHRM5 PAM 26 and M4 antag inactive.
CCn1c(SCC(=O)c2cc(OC)ccc2OC)nnc1C(C)C was read as M5 antag inactive, M4 PAM 19, CHRM5 agonist inactive, M4 ag inactive, CHRM5 PAM inactive and M4 antag inactive.
Screening O=C(C(=O)N1CCN(c2ccc(F)cc2)CC1)c1cn(CC(=O)N2CCOCC2)c2ccccc12 returned M5 antag inactive, M4 PAM inactive, CHRM5 agonist inactive, M4 ag inactive, CHRM5 PAM inactive and M4 antag inactive.
For Cc1cccc(C)c1-n1nnnc1C(c1ccccc1)N1CCN(C/C=C/c2ccccc2)CC1 (stereo unspecified) the results were M5 antag 31, M4 PAM inactive, CHRM5 agonist inactive, M4 ag inactive, CHRM5 PAM inactive and M4 antag inactive.
Screening COc1ccccc1OCCNC(=O)CNC(=O)c1ccc(C(C)(C)C)cc1 returned M5 antag inactive, M4 PAM inactive, CHRM5 agonist inactive, M4 ag inactive, CHRM5 PAM inactive and M4 antag inactive.
`CN1CCN(NC(=O)Nc2cc(Cl)cc(Cl)c2)CC1` gave M5 antag 43.8, M4 PAM inactive, CHRM5 agonist inactive, M4 ag inactive, CHRM5 PAM inactive and M4 antag inactive.
For CN1CCN(c2cc(C(F)(F)F)nc3ccc(F)cc23)CC1 the results were M5 antag inactive, M4 PAM inactive, CHRM5 agonist inactive, M4 ag inactive, CHRM5 PAM inactive and M4 antag inactive.
CCNc1nc(NCC)nc(N(C#N)C(C)C)n1 was read as M5 antag inactive, M4 PAM inactive, CHRM5 agonist inactive, M4 ag inactive, CHRM5 PAM inactive and M4 antag inactive.
Cc1ccc(S(=O)(=O)N2CCOCC2)cc1NC(=O)COC(=O)C1CCC1 was read as M5 antag inactive, M4 PAM inactive, CHRM5 agonist inactive, M4 ag inactive, CHRM5 PAM inactive and M4 antag inactive.
Screening Cn1c(=O)c2[nH]c(CCCCc3nc4ccccc4[nH]3)nc2n(C)c1=O returned M5 antag inactive, M4 PAM inactive, CHRM5 agonist inactive, M4 ag inactive, CHRM5 PAM inactive and M4 antag inactive.
O=c1c(O)c(-c2ccc(O)c(O)c2)oc2cc(O)cc(O)c12 was read as M5 antag inactive, M4 PAM inactive, CHRM5 agonist inactive, M4 ag inactive, CHRM5 PAM 21 and M4 antag inactive.
Screening NC(=O)C1(Nc2ccc(-c3ccc(Br)cc3)cc2)CCCC1 returned M5 antag inactive, M4 PAM inactive, CHRM5 agonist inactive, M4 ag inactive, CHRM5 PAM inactive and M4 antag inactive.

Screens as filed in PubChem.
